This passage reports MIC and Activity results from ChEMBL document CHEMBL4138242, “Synthesis and antibacterial evaluation of novel cationic chalcone derivatives possessing broad spectrum antibacterial activity” (Eur J Med Chem, 2018).

The structures appear in SMILES notation.

For assay [1], the system named is Escherichia coli. In words: Antibacterial activity against drug-resistant NDM1 producing Escherichia coli clinical isolate Ecl-14-56 after 16 to 20 hrs by broth microdilution method. In kind it is functional. The method, boiled down: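 CLSI broth microdilution in Mueller-Hinton broth. A 4-6 h culture was diluted to about 10⁶ CFU/mL and mixed 1:1 with compound dilutions prepared at 256 to 0.5 µg/mL from aqueous stocks. Plates were incubated at 37 °C for 16-20 h and read visually for MIC. Each concentration was run in duplicate, and the experiment was repeated at least twice. Vancomycin and meropenem were comparators.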
Background: Dilution methods test growth across graded concentrations, often in twofold steps.

Assay [2] deals with Staphylococcus aureus. In words: Disruption of 24 hrs cultured Staphylococcus aureus ATCC 29213 biofilm assessed as cell viability in biofilm at 2 ug/ml after 24 hrs by crystal violet staining-based assay (reference value: 15.96 log10CFU/ml). The class given is functional.

For `CCCCCCCC[N+](C)(C)CC(=O)Nc1ccc(C(=O)/C=C/c2ccccc2F)cc1.[Cl-]`, the MIC (in general, the least concentration at which growth counts as inhibited) in assay [1] was 4 µg/mL. Also, in assay [2], the Activity came out at 13.93 log10CFU/ml.
